Results published in ChEMBL document CHEMBL1140166, “Discovery of 1,4-substituted piperidines as potent and selective inhibitors of T-type calcium channels” (J Med Chem, 2008).
Values belong to the molecule of their own block, whether it stands above or below them.

Tests used:
[1] = Dissociation constant, pKa of the compound; assay type: physicochemical
Summary of the method: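 pKa was measured by potentiometric titration; calculated pKa values were also given from a pKa database.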

[2] = Bioavailability in Wistar albino rat; assay type: ADME, organism-based; conditions: in vivo
[3] = Oral bioavailability in rhesus monkey at 3 mg/kg; assay type: ADME, organism-based, Macaca mulatta; conditions: in vivo
[4] = Plasma clearance in rhesus monkey at 1 mg/kg, iv; assay type: ADME, organism-based, Macaca mulatta; set-up: dose 1 mg/kg, route intravenous
[5] = Half life in Beagle dog at 1 mg/kg, iv; assay type: ADME, organism-based, Canis lupus familiaris; set-up: dose 1 mg/kg, route intravenous; conditions: in vivo
[6] = Oral bioavailability in Sprague-Dawley rat at 10 mg/kg; assay type: ADME, organism-based; conditions: in vivo
[7] = Oral bioavailability in Beagle dog at 3 mg/kg; assay type: ADME, organism-based, Canis lupus familiaris; conditions: in vivo
[8] = Ratio of drug level from cerebrospinal fluid to plasma in rat at 10 mg/kg, po after 9 hrs; assay type: ADME, organism-based, CSF/Plasma; set-up: dose 10 mg/kg, route oral
Summary of the method: (§1)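 Rats given a single oral 10 mpk dose; brain, plasma and CSF levels measured; brain/plasma and CSF/plasma concentration ratios taken at 9 h after oral dosing.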

[9] = AUC in rhesus monkey at 3 mg/kg, po; assay type: ADME, organism-based, Macaca mulatta; set-up: dose 3 mg/kg, route oral; conditions: plasma
[10] = AUC in Sprague-Dawley rat at 0.3 mg/kg, po; assay type: ADME, organism-based; set-up: dose 0.3 mg/kg, route oral; conditions: plasma
[11] = Half life in Sprague-Dawley rat at 2 mg/kg, iv; assay type: ADME, organism-based; set-up: dose 2 mg/kg, route intravenous; conditions: in vivo
[12] = Plasma clearance in Beagle dog at 1 mg/kg, iv; assay type: ADME, organism-based, Canis lupus familiaris; set-up: dose 1 mg/kg, route intravenous
[13] = Cmax in rhesus monkey at 3 mg/kg, po; assay type: ADME, organism-based, Macaca mulatta; set-up: dose 3 mg/kg, route oral; conditions: in vivo
[14] = Ratio of drug level from brain to plasma in rat at 10 mg/kg, po after 9 hrs; assay type: ADME, organism-based; set-up: dose 10 mg/kg, route oral; summary of the method: as §1
[15] = Cmax in Sprague-Dawley rat at 10 mg/kg, po; assay type: ADME, organism-based; set-up: dose 10 mg/kg, route oral; conditions: in vivo
[16] = Plasma clearance in Sprague-Dawley rat at 2 mg/kg, iv; assay type: ADME, organism-based; set-up: dose 2 mg/kg, route intravenous
[17] = AUC in Sprague-Dawley rat at 1 mg/kg, po; assay type: ADME, organism-based; set-up: dose 1 mg/kg, route oral; conditions: plasma
[18] = AUC in Beagle dog at 3 mg/kg, po; assay type: ADME, organism-based, Canis lupus familiaris; set-up: dose 3 mg/kg, route oral; conditions: plasma
[19] = AUC in Sprague-Dawley rat at 10 mg/kg, po; assay type: ADME, organism-based; set-up: dose 10 mg/kg, route oral; conditions: plasma
[20] = Half life in rhesus monkey at 1 mg/kg, iv; assay type: ADME, organism-based, Macaca mulatta; set-up: dose 1 mg/kg, route intravenous; conditions: in vivo
[21] = Cmax in Sprague-Dawley rat at 1 mg/kg, po; assay type: ADME, organism-based; set-up: dose 1 mg/kg, route oral; conditions: in vivo
[22] = Cmax in Beagle dog at 3 mg/kg, po; assay type: ADME, organism-based, Canis lupus familiaris; set-up: dose 3 mg/kg, route oral; conditions: in vivo

Structure (SMILES): CC(C)(C)CCN1CCC(CNC(=O)c2cc(Cl)cc(Cl)c2)CC1
- pKa [1]: 8.7
- bioavailability [2]: 100%

Structure (SMILES): CC1(C)C[C@@H](CN2CCC(F)(CNC(=O)c3cc(Cl)cc(Cl)c3)CC2)CCO1
- pKa [1]: 7.9

Structure (SMILES): CC(C)(C)CCN1CC[C@H](CNC(=O)c2cc(Cl)cc(Cl)c2)[C@H](F)C1
- bioavailability [3]: 18%
- clearance [4]: 9.6 mL/min/kg
- half-life [5]: 648 min
- bioavailability [6]: 30%
- bioavailability [7]: 67%
- Kp at 9 h [8]: 0.14
- AUC [9]: 2.4 µM·h
- pKa [1]: 7.9
- AUC [10]: 0.01 µM·h
- half-life [11]: 294 min
- clearance [12]: 9.1 mL/min/kg
- Cmax [13]: 184 nM
- Kp at 9 h [14]: 9
- Cmax [15]: 432 nM
- clearance [16]: 41 mL/min/kg
- AUC [17]: 0.19 µM·h
- AUC [18]: 9.5 µM·h
- AUC [19]: 3.1 µM·h
- half-life [20]: 276 min
- Cmax [21]: 33 nM
- Cmax [22]: 1180 nM

Structure (SMILES): CC(C)(C)CCN1CC[C@@H](CNC(=O)c2cc(Cl)cc(Cl)c2)[C@H](F)C1 (relative stereo)
- pKa [1]: 6.7

The next lines start with the values.

- pKa [1]: 8
Structure (SMILES): CC(C)(C)C(=O)CN1CCC(CNC(=O)c2cc(Cl)cc(Cl)c2)CC1

- pKa [1]: 7.6
Structure (SMILES): CC(C)(C)NC(=O)CN1CCC(CNC(=O)c2cc(Cl)cc(Cl)c2)CC1

- pKa [1]: 9.2
Structure (SMILES): CC(C)(C)C(O)CN1CCC(CNC(=O)c2cc(Cl)cc(Cl)c2)CC1 (stereo not drawn)
